In brackets after ≈: the same amount, converted by molar mass.
What was measured:
Type in all cases: functional
Staphylococcus aureus [1] = assay: Reduction in bioluminescent methicillin-sensitive Staphylococcus aureus Xen29 in neutropenic CD1 mouse with peritonitis at 50 mg/kg, sc after 3 hrs relative to control; parameters: scale not given: the % may be the effect or the level left; conditions: route subcutaneous
Outline: (§1)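 Cyclophosphamide-neutropenic female CD-1 mice (150 mg/kg i.p. day −4, 100 mg/kg day −1) were infected i.p. with a lethal inoculum in 6% mucin. A single s.c. or gavage dose was given 1 h later. Mice were anesthetized and imaged hourly to 5 h. Region-of-interest total flux (photons/s/cm2) was averaged over 5 mice. Percent reduction is relative to time-matched saline (10 ml/kg s.c.) controls.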

Staphylococcus aureus [2] = assay: Antibacterial activity against methicillin-resistant Staphylococcus aureus Xen1 infected neutropenic CD1 mouse assessed as mouse survival at 50 mg/kg, sc after 24 hrs; conditions: route subcutaneous
Outline: (§2)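 Female CD-1 mice (20–25 g) were made neutropenic with cyclophosphamide i.p. at 150 mg/kg 4 days and 100 mg/kg 1 day before infection. They were infected i.p. with a lethal dose of lux strain (2 × 10^7 to 5 × 10^8 CFU/mouse) suspended in 6% hog gastric mucin. A single s.c. or gavage dose was given 1 h later. Survivors were counted daily for 7 days, n=5/group.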

Staphylococcus aureus [3] = assay: Antibacterial activity against methicillin-resistant Staphylococcus aureus Xen1 infected nonneutropenic CD1 mouse assessed as mouse survival at 50 mg/kg, sc after 7 days; conditions: 168 h, route subcutaneous
Outline: (§3)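 Healthy female CD-1 mice (20–25 g) were infected i.p. with a lethal dose of lux strain (2 × 10^7 to 5 × 10^8 CFU/mouse) from an overnight Mueller-Hinton culture suspended in 6% hog gastric mucin. A single s.c. dose was given 1 h post-inoculation. Survival was recorded daily for 7 days, n=5/group.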

Staphylococcus aureus [4] = assay: Reduction in bioluminescent methicillin-sensitive Staphylococcus aureus Xen29 in immunocompetent CD1 mouse with peritonitis at 50 mg/kg, sc relative to control; parameters: scale not given: the % may be the effect or the level left; conditions: route subcutaneous
Outline: (§4)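 Peritonitis in healthy female CD-1 mice (n = 5/group): i.p. Xen-29 (2 × 10^7 to 5 × 10^8 CFU) in 6% mucin, then a single s.c. or gavage dose at 1 h. Controls got saline 10 ml/kg s.c. Mice were anesthetized hourly (pentobarbital 60 mg/kg i.p. or isoflurane) and imaged ventral side up for 1–5 min, to 5 h postdosing. Total flux (photons/s/cm2) over the infected region was averaged per group. Percent reduction is versus time-matched saline controls.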

Staphylococcus aureus [5] = assay: Antibacterial activity against methicillin-resistant Staphylococcus aureus Xen1 infected neutropenic CD1 mouse assessed as mortality at 50 mg/kg, sc after 7 days; conditions: 168 h, route subcutaneous; outline: as §2
Staphylococcus aureus [6] = assay: Reduction in bioluminescent methicillin-resistant Staphylococcus aureus with peritonitis Xen1 in immunocompetent CD1 mouse at 50 mg/kg, sc after 3 hrs relative to control; parameters: scale not given: the % may be the effect or the level left; conditions: route subcutaneous
Outline: (§5)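 Peritonitis in healthy female CD-1 mice: lethal i.p. inoculum in 6% mucin, single s.c. dose 1 h later. Mice were anesthetized hourly (isoflurane inhalation or pentobarbital 60 mg/kg i.p.) and imaged ventral side up for 1–5 min. Total flux (photons/s/cm2) was taken over the infected-site region of interest and averaged over 5 mice. Percent reduction is versus saline-treated (10 ml/kg s.c.) controls at the same time point.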

Staphylococcus aureus [7] = assay: Antibacterial activity against methicillin-susceptible Staphylococcus aureus Xen29 infected nonneutropenic CD1 mouse assessed as mouse survival at 50 mg/kg, sc after 7 days; conditions: 168 h, route subcutaneous; outline: as §3
Staphylococcus aureus [8] = assay: Antimicrobial activity against bioluminescent methicillin-resistant Staphylococcus aureus Xen1
Outline: (§6)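 MIC by broth microdilution following CLSI guidelines against bioluminescent lux-carrying strains (Xen-1 plasmid-borne lux, Xen-29 chromosomal lux), grown overnight in Mueller-Hinton broth at 37°C.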

Staphylococcus aureus [9] = assay: Reduction in bioluminescent methicillin-sensitive Staphylococcus aureus Xen29 in immunocompetent CD1 mouse with peritonitis at 50 mg/kg, sc after 4 hrs relative to control; parameters: scale not given: the % may be the effect or the level left; conditions: route subcutaneous; outline: as §4
Staphylococcus aureus [10] = assay: Reduction in bioluminescent methicillin-sensitive Staphylococcus aureus Xen29 in immunocompetent CD1 mouse with peritonitis at 50 mg/kg, sc after 5 hrs relative to control; parameters: scale not given: the % may be the effect or the level left; conditions: route subcutaneous; outline: as §5
Staphylococcus aureus [11] = assay: Reduction in bioluminescent methicillin-resistant Staphylococcus aureus Xen1 in neutropenic CD1 mouse with peritonitis at 50 mg/kg, sc after 5 hrs relative to control; parameters: scale not given: the % may be the effect or the level left; conditions: route subcutaneous; outline: as §1
Staphylococcus aureus [12] = assay: Reduction in bioluminescent methicillin-resistant Staphylococcus aureus Xen1 in neutropenic CD1 mouse with peritonitis at 50 mg/kg, sc after 2 hrs relative to control; parameters: scale not given: the % may be the effect or the level left; conditions: route subcutaneous; outline: as §1
Staphylococcus aureus [13] = assay: Antibacterial activity against methicillin-susceptible Staphylococcus aureus Xen29 infected neutropenic CD1 mouse assessed as mortality at 50 mg/kg, sc after 7 days; conditions: 168 h, route subcutaneous; outline: as §2
Staphylococcus aureus [14] = assay: Reduction in bioluminescent methicillin-sensitive Staphylococcus aureus Xen29 in neutropenic CD1 mouse with peritonitis at 50 mg/kg, sc after 2 hrs relative to control; parameters: scale not given: the % may be the effect or the level left; conditions: route subcutaneous
Outline: (§7)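 Neutropenia was induced with cyclophosphamide 150 mg/kg i.p. at day −4 and 100 mg/kg i.p. at day −1. Mice were then infected i.p. with Xen-29 (2 × 10^7 to 5 × 10^8 CFU) in 6% mucin (n = 5/group) and dosed once, s.c. or by gavage, at 1 h. Luminescence was imaged hourly under anesthesia, 0–5 h postdosing. Mean region-of-interest flux is given as percent reduction versus time-matched saline (10 ml/kg s.c.) controls.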

Staphylococcus aureus [15] = assay: Antimicrobial activity against bioluminescent methicillin-susceptible Staphylococcus aureus Xen29; outline: as §6
Staphylococcus aureus [16] = assay: Reduction in bioluminescent methicillin-sensitive Staphylococcus aureus Xen29 in neutropenic CD1 mouse with peritonitis at 50 mg/kg, sc after 5 hrs relative to control; parameters: scale not given: the % may be the effect or the level left; conditions: route subcutaneous; outline: as §7
Staphylococcus aureus [17] = assay: Reduction in bioluminescent methicillin-sensitive Staphylococcus aureus Xen29 in immunocompetent CD1 mouse with peritonitis at 50 mg/kg, sc after 3 hrs relative to control; parameters: scale not given: the % may be the effect or the level left; conditions: route subcutaneous; outline: as §4
Staphylococcus aureus [18] = assay: Reduction in bioluminescent methicillin-resistant Staphylococcus aureus Xen1 in immunocompetent CD1 mouse with peritonitis at 50 mg/kg, sc after 2 hrs relative to control; parameters: scale not given: the % may be the effect or the level left; conditions: route subcutaneous; outline: as §5
Staphylococcus aureus [19] = assay: Antibacterial activity against methicillin-susceptible Staphylococcus aureus Xen29 infected neutropenic CD1 mouse assessed as mouse survival at 50 mg/kg, sc after 24 hrs; conditions: route subcutaneous; outline: as §2
Staphylococcus aureus [20] = assay: Reduction in bioluminescent methicillin-sensitive Staphylococcus aureus Xen29 in neutropenic CD1 mouse with peritonitis at 50 mg/kg, sc after 4 hrs relative to control; parameters: scale not given: the % may be the effect or the level left; conditions: route subcutaneous; outline: as §7
Staphylococcus aureus [21] = assay: Reduction in bioluminescent methicillin-sensitive Staphylococcus aureus Xen29 in neutropenic CD1 mouse with peritonitis at 100 mg/kg, po after 5 hrs relative to control; parameters: scale not given: the % may be the effect or the level left; outline: as §7
Staphylococcus aureus [22] = assay: Reduction in bioluminescent methicillin-resistant Staphylococcus aureus Xen1 in neutropenic CD1 mouse with peritonitis at 100 mg/kg, po after 3 hrs relative to control; parameters: scale not given: the % may be the effect or the level left; outline: as §1
Staphylococcus aureus [23] = assay: Antibacterial activity against methicillin-resistant Staphylococcus aureus Xen1 infected neutropenic CD1 mouse assessed as mortality at 100 mg/kg, po after 4 days; outline: as §2
Staphylococcus aureus [24] = assay: Reduction in bioluminescent methicillin-sensitive Staphylococcus aureus Xen29 in immunocompetent CD1 mouse with peritonitis at 100 mg/kg, po after 3 hrs relative to control; parameters: scale not given: the % may be the effect or the level left; outline: as §4
Staphylococcus aureus [25] = assay: Reduction in bioluminescent methicillin-sensitive Staphylococcus aureus Xen29 in neutropenic CD1 mouse with peritonitis at 100 mg/kg, po after 4 hrs relative to control; parameters: scale not given: the % may be the effect or the level left; outline: as §7
Staphylococcus aureus [26] = assay: Reduction in bioluminescent methicillin-sensitive Staphylococcus aureus Xen29 in neutropenic CD1 mouse with peritonitis at 100 mg/kg, po after 3 hrs relative to control; parameters: scale not given: the % may be the effect or the level left; outline: as §7
Staphylococcus aureus [27] = assay: Antibacterial activity against methicillin-resistant Staphylococcus aureus Xen1 infected neutropenic CD1 mouse assessed as mortality at 100 mg/kg, po within 24 hrs; conditions: Xen1, 24 h; outline: as §2
Staphylococcus aureus [28] = assay: Reduction in bioluminescent methicillin-sensitive Staphylococcus aureus Xen29 in immunocompetent CD1 mouse with peritonitis at 100 mg/kg, po after 4 hrs relative to control; parameters: scale not given: the % may be the effect or the level left; outline: as §4
Staphylococcus aureus [29] = assay: Reduction in bioluminescent methicillin-resistant Staphylococcus aureus Xen1 in neutropenic CD1 mouse with peritonitis at 100 mg/kg, po after 2 hrs relative to control; parameters: scale not given: the % may be the effect or the level left; outline: as §1
Staphylococcus aureus [30] = assay: Reduction in bioluminescent methicillin-sensitive Staphylococcus aureus Xen29 in immunocompetent CD1 mouse with peritonitis at 100 mg/kg, po after 5 hrs relative to control; parameters: scale not given: the % may be the effect or the level left; outline: as §4
Staphylococcus aureus [31] = assay: Reduction in bioluminescent methicillin-resistant Staphylococcus aureus Xen1 in neutropenic CD1 mouse with peritonitis at 100 mg/kg, po after 5 hrs relative to control; parameters: scale not given: the % may be the effect or the level left; outline: as §1
Staphylococcus aureus [32] = assay: Antibacterial activity against methicillin-susceptible Staphylococcus aureus Xen29 infected neutropenic CD1 mouse assessed as mortality at 100 mg/kg, po after 4 days; outline: as §2
Staphylococcus aureus [33] = assay: Antibacterial activity against methicillin-susceptible Staphylococcus aureus Xen29 infected neutropenic CD1 mouse assessed as mortality at 100 mg/kg, po within 24 hrs; conditions: Xen29, 24 h; outline: as §2

CCCCCCCCCC(=O)N[C@@H](Cc1c[nH]c2ccccc12)C(=O)N[C@H](CC(N)=O)C(=O)N[C@@H](CC(=O)O)C(=O)N[C@@H]1C(=O)NCC(=O)N[C@@H](CCCN)C(=O)N[C@@H](CC(=O)O)C(=O)N[C@H](C)C(=O)N[C@@H](CC(=O)O)C(=O)NCC(=O)N[C@H](CO)C(=O)N[C@@H]([C@H](C)CC(=O)O)C(=O)N[C@@H](CC(=O)c2ccccc2N)C(=O)O[C@@H]1C
Activity (Staphylococcus aureus [1]): 98%
survival at 50 mg/kg (Staphylococcus aureus [2]): 100%
survival at 50 mg/kg (Staphylococcus aureus [3]): 100%
Activity (Staphylococcus aureus [4]): 90%
survival at 50 mg/kg (Staphylococcus aureus [5]): 40%
Activity (Staphylococcus aureus [6]): 97%
survival at 50 mg/kg (Staphylococcus aureus [7]): 100%
MIC (Staphylococcus aureus [8]): 0.5 µg/mL (≈ 0.309 µM)
Activity (Staphylococcus aureus [9]): 98%
Activity (Staphylococcus aureus [10]): 99%
Activity (Staphylococcus aureus [11]): 99.9%
Activity (Staphylococcus aureus [12]): 93%
survival at 50 mg/kg (Staphylococcus aureus [13]): 40%
Activity (Staphylococcus aureus [14]): 92%
MIC (Staphylococcus aureus [15]): 1 µg/mL (≈ 0.617 µM)
Activity (Staphylococcus aureus [16]): > 99.7%
Activity (Staphylococcus aureus [17]): 96%
Activity (Staphylococcus aureus [18]): 89%
survival at 50 mg/kg (Staphylococcus aureus [19]): 100%
Activity (Staphylococcus aureus [20]): 99.4%

CC(=O)NC[C@H]1CN(c2ccc(N3CCOCC3)c(F)c2)C(=O)O1 [LINEZOLID]
Activity (Staphylococcus aureus [21]): 96.6%
Activity (Staphylococcus aureus [22]): 98%
Activity (Staphylococcus aureus [23]): 100%
MIC (Staphylococcus aureus [8]): 0.5 µg/mL (≈ 1.48 µM)
Activity (Staphylococcus aureus [24]): 59%
Activity (Staphylococcus aureus [25]): 89%
Activity (Staphylococcus aureus [26]): 68%
survival at 100 mg/kg (Staphylococcus aureus [27]): 100%
Activity (Staphylococcus aureus [28]): 85%
Activity (Staphylococcus aureus [29]): 91%
MIC (Staphylococcus aureus [15]): 1 µg/mL (≈ 2.96 µM)
Activity (Staphylococcus aureus [30]): 90%
Activity (Staphylococcus aureus [31]): 99.2%
Activity (Staphylococcus aureus [32]): 100%
survival at 100 mg/kg (Staphylococcus aureus [33]): 100%

Source: ChEMBL document CHEMBL1144463, “Rapid bactericidal activity of daptomycin against methicillin-resistant and methicillin-susceptible Staphylococcus aureus peritonitis in mice as measured with bioluminescent bacteria” (2007)
